From ChEMBL document CHEMBL4342502, “Synthesis and Antichlamydial Activity of Molecules Based on Dysregulators of Cylindrical Proteases” (J Med Chem, 2020)
Active and inactive are the calls of the source. The rule behind the calls is not given here.

Tests used:
Staphylococcus aureus [1] = test: Antibacterial activity against methicillin-resistant Staphylococcus aureus ATCC 43300 assessed as bacterial growth inhibition at 32 ug/ml measured after 16 hrs by broth microdilution method; assay type: functional, organism-based
Pseudomonas aeruginosa = test: Antibacterial activity against Pseudomonas aeruginosa ATCC 27853 assessed as bacterial growth inhibition at 32 ug/ml measured after 16 hrs by broth microdilution method; assay type: functional, organism-based
[2] = Stability of compound in human liver microsomes at 1 ug/ml measured up to 60 mins in absence of NADPH by LC-MS/MS analysis; assay type: ADME, Microsome; details: 1 h
Procedure, shortened: (§1)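 Human liver microsomes (1.0 mg/mL protein) in 100 mM phosphate pH 7.4 with 10 mM MgCl2 and 2 mM NADPH, preincubated 10 min at 37 °C. Reaction started with compound at 1 μg/mL. Sampled at 0, 5, 15, 20, 30, 45 and 60 min and quenched in methanol with internal standard. Controls: no NADPH (negative), testosterone (positive). Analysed by LC-MS/MS, triplicate.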

Escherichia coli [3] = test: Antibacterial activity against Escherichia coli ATCC 25922 assessed as bacterial growth inhibition at 32 ug/ml measured after 16 hrs by broth microdilution method; assay type: functional, organism-based
Staphylococcus aureus [4] = test: Antibacterial activity against Staphylococcus aureus JE2 assessed as bacterial death up to 256 ug/ml measured after 16 hrs by broth microdilution method; assay type: functional, organism-based
Procedure, shortened: (§2)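 Broth microdilution in Mueller Hinton broth, triplicate. Direct colony suspension at 1.5 x 10^8 CFU/mL diluted to ~10^5 CFU/mL. Serial dilutions made from DMSO stocks at 1 mg/mL; vancomycin positive control, blank medium negative control. Incubated 16 h at optimum temperature. MIC is the lowest concentration without visible growth at 600 nm; mean of triplicate determinations.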

Candida albicans = test: Antifungal activity against Candida albicans ATCC 90028 assessed as fungal growth inhibition at 32 ug/ml measured after 16 hrs by broth microdilution method; assay type: functional, organism-based
Escherichia coli [5] = test: Antibacterial activity against Escherichia coli K12 assessed as bacterial growth inhibition at 32 ug/ml measured after 16 hrs by broth microdilution method; assay type: functional, organism-based; details: K-12; procedure, shortened: as §2
Escherichia coli [6] = test: Antibacterial activity against Escherichia coli K12 assessed as bacterial death up to 256 ug/ml measured after 16 hrs by broth microdilution method; assay type: functional, organism-based; details: K-12; procedure, shortened: as §2
[7] = Hepatic intrinsic clearance in human liver microsomes at 1 ug/ml measured per kg body weight up to 60 mins by LC-MS/MS analysis; assay type: ADME, Microsome; details: 1 h
HaCaT = test: Cytotoxicity against immortal human HaCaT cells assessed as reduction in cell viability at 50 ug/ml after 24 hrs by CCK-8 assay; assay type: cell-based
Procedure, shortened: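 HeLa 229 and HaCaT cells in DMEM with 10% FBS and 1% penicillin/streptomycin, 37 °C, 5% CO2, seeded at 5000 cells/well. Next day treated with 50 μg/mL in triplicate, with matching DMSO controls. After 24 h, CCK-8 added for 2 h; corrected absorbance read at 450 nm.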

Chlamydia trachomatis [8] = test: Anti-chlamydial activity against Chlamydia trachomatis Serovar LGV-L2 infected in Hep2 cells assessed as inhibition of chlamydial inclusion at 50 ug/ml treated at 8 hrs post infection and measured at 24 hrs post-infection by immunofluorescence assay; assay type: functional, organism-based
Procedure, shortened: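 HEp-2 cells infected with C. trachomatis serovar L2. Compounds at 50 μg/mL added 8 hpi; inclusion number and size assessed by immunofluorescence at 24 hpi against untreated cells. Cell morphology and viability checked by phase-contrast microscopy.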

[9] = Drug metabolism in human liver microsomes assessed as amount of drug modified at 1 ug/ml […] in presence of NADPH by LC-MS/MS analysis; assay type: ADME, Microsome; details: read-out: Drug metabolism
[10] = Stability of compound in mouse pre-heated plasma at 50 uM incubated up to 120 mins by HPLC-ESI/MS analysis; assay type: ADME, cell-free; details: 2 h
Procedure, shortened: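 Compounds from 2.5 mM DMSO stocks incubated at 50 μM final in mouse plasma diluted to 80% with PBS, preheated, 37 °C, shaking. Sampled at 0, 15, 30, 60, 90 and 120 min and quenched with cold acetonitrile. Centrifuged; supernatant analysed by HPLC-ESI-MS. Peak area reported relative to time zero. Enalapril positive control; triplicate.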

Cryptococcus neoformans = test: Antifungal activity against Cryptococcus neoformans var. grubii H99 ATCC […] as fungal growth inhibition at 32 ug/ml measured after 16 hrs by broth microdilution method; assay type: functional, organism-based; details: var. grubii H99 ATCC 208821
Staphylococcus aureus [11] = test: Antibacterial activity against Staphylococcus aureus JE2 assessed as bacterial growth inhibition at 32 ug/ml measured after 16 hrs by broth microdilution method; assay type: functional, organism-based; procedure, shortened: as §2
[12] = Intrinsic clearance in human liver microsomes at 1 ug/ml measured per mg protein up to 60 mins by LC-MS/MS analysis; assay type: ADME, Microsome; procedure, shortened: as §1
[13] = Half life in human liver microsomes at 1 ug/ml measured up to 60 mins by LC-MS/MS analysis; assay type: ADME, Microsome; procedure, shortened: as §1
Klebsiella pneumoniae = test: Antibacterial activity against Klebsiella pneumoniae ATCC 700603 assessed as bacterial growth inhibition at 32 ug/ml measured after 16 hrs by broth microdilution method; assay type: functional, organism-based
Chlamydia trachomatis [14] = test: Anti-chlamydial activity against Chlamydia trachomatis Serovar LGV-L2 infected in Hep2 cells assessed as reduction in chlamydial infectivity by measuring decrease in inclusion forming units at 50 ug/ml treated at 8 hrs post-infection and 24 hrs later re-infecting fresh Hep2 cells monolayer with infected cells and measured at 24 hrs post re-infection by immunofluorescence staining based microscopy analysis; assay type: functional, organism-based
Procedure, shortened: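 HEp-2 cells in DMEM with 10% FBS, infected with C. trachomatis L2 at MOI 1. Compounds added 8 hpi in triplicate; DMSO stocks at 50 mg/mL. At 24 hpi lysates collected in sucrose storage medium, frozen at −80 °C, and used to infect fresh HEp-2 monolayers in 10-fold dilutions. After 24 h, stained with goat anti-MOMP and Alexa488 secondary. Inclusions counted in 15 fields at 20x; IFU = mean count per field corrected for dilution.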

Acinetobacter baumannii = test: Antibacterial activity against Acinetobacter baumannii ATCC 19606 assessed as bacterial growth inhibition at 32 ug/ml measured after 16 hrs by broth microdilution method; assay type: functional, organism-based; details: ATCC 19606 = CIP 70.34 = JCM 6841
[15] = Stability of the compound in simulated gastric fluid at 50 uM and pH 1.2 at 37 degree C measured up to 120 mins by HPLC-ESI/MS analysis; details: simulated gi fluid, pH 1.2, 2 h
[16] = Toxicity in Drosophila melanogaster assessed as survival rate at 0.25 to 1 mM; details: 1000 µM
Procedure, shortened: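 Drosophila SMART assay using third-instar larvae (72 ± 4 h) from ST and HB crosses. Larvae exposed in hydrated instant mashed-potato medium at 0.25, 0.5 and 1.0 mM final. Vehicle control: water with 1% Tween-80 and 3% ethanol. Survival of treated groups compared statistically with the vehicle control.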

[17] = biological target: ATP-dependent Clp protease proteolytic subunit (Escherichia coli (strain K12)) (UniProt P0A6G7); test: (§3) Activation of recombinant Escherichia coli ClpP assessed as induction of casein degradation at 0.1 to 1 uM using FITC-labelled casein as substrate pretreated with enzyme for 30 mins followed by substrate addition and measured every 3 mins for 3 hrs in absence of AAA+ chaperone by fluorescence based tecan-plate reader assay
Chain of ATP-dependent Clp protease proteolytic subunit (Escherichia coli (strain K12)) (P0A6G7 whole entry): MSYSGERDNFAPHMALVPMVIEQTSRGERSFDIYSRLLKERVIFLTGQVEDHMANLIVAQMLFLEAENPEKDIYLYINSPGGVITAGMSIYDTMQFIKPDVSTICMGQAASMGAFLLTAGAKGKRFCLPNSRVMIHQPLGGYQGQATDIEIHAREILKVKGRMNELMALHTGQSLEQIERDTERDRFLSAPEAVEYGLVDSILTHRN
Procedure, shortened: (§4)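 Recombinant C-terminal His6-tagged ClpP, expressed in a clpAPX-null E. coli strain and purified (mammalian ClpP without mitochondrial signal, codon-optimized). ClpP at 1 or 0.1 μM (E. coli), 1 μM (human, mouse) or 6 μM (chlamydial ClpP1 and ClpP2) preincubated with compound or DMSO, 30 min, 32 °C, in HEPES pH 7.6/KCl/MgCl2/DTT/glycerol buffer. 20 μM FITC-casein then added. Fluorescence (ex 490/em 525 nm) read every 3 min for 3 h. At least three runs on at least two protein preparations.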

[18] = as §3, with “recombinant mouse C-terminal 6xHis-tagged ClpP expressed in” for “recombinant”, “coli” for “coli ClpP”; procedure, shortened: as §4
[19] = as §3, with “recombinant human C-terminal 6xHis-tagged ClpP expressed in” for “recombinant”, “coli” for “coli ClpP”; procedure, shortened: as §4
[20] = Mutagenicity in Drosophila melanogaster somatic cells assessed as frequency of clone formation in HB crosses at 0.25 to 1 mM by SMART assay; assay type: ADME; details: 1000 µM
Procedure, shortened: (§5)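 Drosophila SMART wing-spot assay, ST and HB crosses. Third-instar larvae (72 ± 4 h) placed on hydrated instant mashed potato medium containing compound at 0.25, 0.5 or 1.0 mM final. Negative control: water with 1% Tween-80 and 3% ethanol. Statistics by Frei and Würgler two-sided U test, P≤0.05.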

[21] = Mutagenicity in Drosophila melanogaster somatic cells assessed as frequency of clone formation in ST crosses at 0.25 to 1 mM by SMART assay; assay type: ADME; details: 1000 µM; procedure, shortened: as §5

SMILES	inhibition (Staphylococcus aureus [1])	inhibition (Pseudomonas aeruginosa)	inhibition (Escherichia coli [3])	Activity (Staphylococcus aureus [4])	inhibition (Candida albicans)	inhibition (Escherichia coli [5])	Activity (Escherichia coli [6])	inhibition (Chlamydia trachomatis [8])	inhibition (Cryptococcus neoformans)	inhibition (Staphylococcus aureus [11])	inhibition (Klebsiella pneumoniae)	inhibition (Chlamydia trachomatis [14])	inhibition (Acinetobacter baumannii)	other results
CC(C)(C(=O)N1CCN(c2ccc(Cl)c(Cl)c2)CC1)S(=O)(=O)c1ccc(C(F)(F)F)cn1	inactive	inactive	inactive	inactive	inactive	inactive	inactive	Active	inactive	inactive	inactive	Active	inactive	Stability [2]: Stable; CLH [7]: 874 mL/min/kg; Activity (HaCaT): Non-Toxic; metabolised at 10 min, 1 ug/ml [9]: 90%; Stability [10]: Stable; microsomal CLint at 1 ug/ml ([12]; liver microsomes, read-out: CLH): 112 µL/min/mg; half-life at 1 ug/ml ([13]; liver microsomes): 6.25 min; Stability [15]: Stable
CC(C)(C(=O)NCCOc1ccccc1)S(=O)(=O)c1ccc(C(F)(F)F)cn1	inactive	inactive	inactive	inactive	inactive	inactive	inactive	Active	inactive	inactive	inactive	Active	inactive	Stability [2]: Stable; CLH [7]: 1460 mL/min/kg; metabolised at 10 min, 1 ug/ml [9]: 90%; microsomal intrinsic clearance ([12]; microsomes, 1 h): 185.6 µL/min; t1/2 ([13]; microsomes, 1 h): 3.73 min
CC(C)(C(=O)NCCOc1ccccc1Cl)S(=O)(=O)c1ccccc1	inactive	inactive	inactive	–	inactive	inactive	–	inactive	inactive	inactive	inactive	–	inactive	Activity [16]: Non-Toxic
CC(C)(C(=O)NCCSc1ccc(Cl)cc1)S(=O)(=O)c1ccccc1	inactive	inactive	inactive	–	inactive	inactive	–	inactive	inactive	inactive	inactive	–	inactive	Activity [17]: inactive; Activity [18]: Not Active; Activity [19]: Not Active
CC(C)(C(=O)NCCSc1ccccc1Cl)S(=O)(=O)c1ccccc1	–	–	–	–	–	–	–	inactive	–	–	–	–	–	Activity [17]: inactive; Activity [18]: Not Active; Activity [19]: Not Active
CC(C)(C(=O)N1CCN(Cc2cccc(Cl)c2)CC1)S(=O)(=O)c1ccc(C(F)(F)F)cn1	inactive	inactive	inactive	–	inactive	inactive	–	Active	inactive	inactive	inactive	Active	inactive	Activity [16]: Non-Toxic; Activity [20]: Non-Toxic; Activity [21]: Non-Toxic
Cc1ccc(CN2CCN(C(=O)C(C)(C)S(=O)(=O)c3ccc(C(F)(F)F)cn3)CC2)cc1	inactive	inactive	inactive	inactive	inactive	inactive	inactive	Active	inactive	inactive	inactive	–	inactive	Activity (HaCaT): Non-Toxic
Cc1ccccc1N1CCN(C(=O)C(C)(C)S(=O)(=O)c2ccc(C(F)(F)F)cn2)CC1	inactive	inactive	inactive	inactive	inactive	inactive	inactive	Active	inactive	inactive	inactive	Active	inactive	–
